# INS-1E rescue – rescue of cytokine-induced death in INS-1E beta cells. AID 488910. 20,000 tested, 0.1% active. INS-1E cytokine-induced death, ATP luminescence, 48 h; normalised: neutral wells 0, positive control 100. protection from cytokine-induced ATP loss, % at 10 µM;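 active = mean replicate protection from cytokine-induced ATP loss at least 50% and at least 75% of replicates each reaching 50%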
#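 Test system: INS-1E rat cells | Quantity: 8000 cells per well | Medium: Phenol-red-free RPMI with 5% fetal bovine serum | Reagent: Cytokine cocktail of IFN-γ, TNF-α and IL-1β | Doses: One compound concentration, pin transfer | Timing: 48 h co-treatment, 10 min post-lysis read | Technique: Luminescent ATP assay (CellTiter-Glo)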
# A1 apoptosis 2 – A1 inhibition read as caspase activation. MEF A1-2A-BIM cells, caspase-Glo luminescence, 3 h; percent of clofoctol response, DMSO zero. caspase activation, % (test concentration not listed). 24,000 tested, under 10 active; in the data active = caspase activation above about 5.9%
#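 system = A1-2A-BIM-expressing MEF cells | quantity = 2500 MEF cells/well | dosing = 50 nL compound per well, pinned | schedule = overnight cell settling, then 3 h compound exposure, 37 °C | signal = luminescence from DEVD-luciferin Caspase-Glo reagent, 1:1 in 50 mM HEPES, 1 h RT | read-out = Caspase-3/7 activation, seen as rise in luminescence signal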
# T cruzi intra – intracellular Trypanosoma cruzi inhibition; intracellular Trypanosoma cruzi in host cells, plate reader; activity score (inhibition), % at 5.01 µM; 22,000 tested, 4.9% active; AID 651903; in the data active = activity score above about 55%;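 note: parasites and compound incubated about four days before reading; 0% = median of neutral control wells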
# Starred values were filed as active, the others as inactive; x = no result given. This is one part of a sample in which hits are shown more often than they occur.
SMILES,INS-1E rescue,A1 apoptosis 2,T cruzi intra
C[C@@H]1CCCCO[C@H](CN(C)C(=O)Nc2ccc(F)cc2)[C@H](C)CN([C@H](C)CO)C(=O)c2cc(NS(=O)(=O)c3ccc(Cl)cc3)ccc2O1,x,1,x
COc1ccc(S(=O)(=O)N(C)C[C@H]2Oc3c(NC(=O)c4ccc(-c5nccs5)cc4)cccc3C(=O)N([C@H](C)CO)C[C@H]2C)cc1,9,x,32
C[C@@H]1CN([C@@H](C)CO)C(=O)Cc2cc(NC(=O)Nc3ccc(C(F)(F)F)cc3)ccc2O[C@@H]1CN(C)C(=O)Nc1ccc2c(c1)OCO2,-15,x,14
Cc1noc(C)c1S(=O)(=O)Nc1ccc2c(c1)CC(=O)N([C@H](C)CO)C[C@@H](C)[C@@H](CN(C)Cc1ccc(C(F)(F)F)cc1)O2,-37,1,69*
Cc1ccc(S(=O)(=O)Nc2ccc3c(c2)CC(=O)N([C@H](C)CO)C[C@H](C)[C@@H](CN(C)Cc2ccc(Oc4ccccc4)cc2)O3)cc1,x,-2,x
O=C(CCCCCC(=O)Nc1ccccc1O)N/N=C/C1=CCCCC1,x,0,x
C[C@H](CO)N1C[C@H](C)[C@@H](CN(C)S(=O)(=O)c2cn(C)cn2)Oc2ccc(NC(=O)Cc3cn(C)c4ccccc34)cc2C1=O,21,0,-17
C=CCNC(=O)[C@@H]1[C@H]2C(=O)O[C@H](c3ccccc3)[C@H](c3ccccc3)N2[C@H](c2ccccc2OCCO)[C@@]12C(=O)Nc1ccc(C#CC3(O)CCCCCC3)cc12,x,-1,x
C[C@@H]1CN([C@H](C)CO)C(=O)Cc2cc(NC(=O)CCN3CCOCC3)ccc2O[C@@H]1CN(C)Cc1ccncc1,9,0,x
C[C@H]1CCCCO[C@H](CN(C)C(=O)Nc2ccc(C(F)(F)F)cc2)[C@@H](C)CN([C@@H](C)CO)C(=O)c2cc(NC(=O)Nc3ccc(F)cc3)ccc2O1,x,-1,x
CC(C)NC(=O)N(C)C[C@H]1OCCCC[C@H](C)Oc2ccc(NC(=O)Cc3ccccc3)cc2C(=O)N([C@@H](C)CO)C[C@@H]1C,x,0,x
C[C@H]1CN([C@@H](C)CO)C(=O)c2cccc(NC(=O)Nc3ccc(F)cc3)c2O[C@H]1CN(C)Cc1ccc(C(=O)Nc2ccccc2N)cc1,-17,x,59*
Cc1cc(C(=O)Nc2cccc3c2O[C@H](CN(C)Cc2ccc(C(=O)Nc4ccccc4N)cc2)[C@@H](C)CN([C@@H](C)CO)C3=O)n(C)n1,0,x,46
COc1ccc(CN(C)C[C@H]2Oc3ccc(NS(=O)(=O)c4ccc(C)cc4)cc3CC(=O)N([C@@H](C)CO)C[C@@H]2C)cc1,1,1,56*
C[C@@H]1CN([C@@H](C)CO)C(=O)c2cccc(NC(=O)c3nc4ccccc4s3)c2O[C@@H]1CN(C)Cc1ccc(Oc2ccccc2)cc1,-73,0,28
COCC1=C([C@H](O)CCc2ccccc2)[C@H](CO)[C@@H]2C(=O)N(Cc3ccccc3)C(=O)[C@@H]2C1,x,-1,x
C[C@H]1CN([C@@H](C)CO)C(=O)c2cccc(NC(=O)C3CCCCC3)c2O[C@@H]1CN(C)S(=O)(=O)c1ccccc1,2,x,5
C[C@@H]1CCCCO[C@@H](CN(C)C(=O)Nc2ccc(C(F)(F)F)cc2)[C@H](C)CN([C@@H](C)CO)C(=O)c2cc(NS(=O)(=O)c3ccc(F)cc3)ccc2O1,x,0,x
C[C@@H]1CCCCO[C@H](CN(C)Cc2ccc(Cl)c(Cl)c2)[C@@H](C)CN([C@@H](C)CO)C(=O)c2cc(NS(=O)(=O)c3ccc(F)cc3)ccc2O1,x,-1,x
C[C@@H]1CN([C@@H](C)CO)C(=O)c2cccc(NC(=O)Nc3ccccc3)c2O[C@H]1CN(C)Cc1ccc(Cl)c(Cl)c1,-32,x,59*
C[C@@H]1CN([C@H](C)CO)C(=O)c2cc(NC(=O)Nc3cccc4ccccc34)ccc2O[C@H]1CN(C)Cc1ccc(Oc2ccccc2)cc1,x,1,53
C[C@@H]1CN([C@H](C)CO)C(=O)c2cc(NC(=O)Nc3ccc4c(c3)OCO4)ccc2O[C@@H](C)CCCCO[C@H]1CN(C)Cc1ccc(C(F)(F)F)cc1,x,0,x
C[C@H]1CN([C@@H](C)CO)C(=O)Cc2cc(NC(=O)Nc3cccc4ccccc34)ccc2O[C@@H]1CN(C)Cc1ccc(Cl)c(Cl)c1,-22,x,60*
O=C(N/N=C/c1ccc2ccccc2c1O)c1ccccn1,-107,-4,61*
C[C@@H]1CN([C@@H](C)CO)C(=O)Cc2cc(NC(=O)C3CC3)ccc2O[C@@H]1CN(C)Cc1ccc(C(F)(F)F)cc1,-4,0,-13
SMILES,INS-1E rescue,A1 apoptosis 2,T cruzi intra
Cc1ccc(S(=O)(=O)N(C)C[C@@H]2Oc3ncc(C#Cc4ccccc4)cc3C(=O)N([C@H](C)CO)C[C@@H]2C)cc1,-15,0,57*
C[C@@H]1CCCCO[C@H](CN(C)C(=O)Nc2ccc(F)cc2)[C@@H](C)CN([C@H](C)CO)C(=O)c2cc(NC(=O)Nc3ccc(F)cc3)ccc2O1,-3,0,59*
CC(/C=C/C(=O)NO)=C\c1cccc(OCc2ccc(-c3ccncc3)cc2)c1,x,0,x
C[C@H]1CN([C@@H](C)CO)C(=O)c2cc(NC(=O)Cn3cnnn3)ccc2O[C@@H]1CN(C)C(=O)Nc1cccc2ccccc12,4,1,-7
C[C@H](CO)N1C[C@H](C)[C@@H](CN(C)Cc2ccc(-c3ccccc3)cc2)Oc2ccc(NS(=O)(=O)c3cccs3)cc2CC1=O,x,0,x
C=CCN1C(=O)[C@]2(O[C@H](CCO)[C@@H]([Si](C)(C)c3ccc(OC)cc3)[C@@H]2C)c2cc(I)ccc21,x,9.0*,x
C[C@@H]1CN([C@H](C)CO)C(=O)Cc2cc(NC(=O)Nc3ccccc3)ccc2O[C@H]1CN(C)Cc1ccc2c(c1)OCO2,-6,-1,-9
C[C@H](CO)N1C[C@H](C)[C@@H](CN(C)Cc2ccc(Oc3ccccc3)cc2)Oc2c(NC(=O)Nc3ccc4c(c3)OCO4)cccc2C1=O,-46,x,28
COc1ccc(S(=O)(=O)Nc2ccc3c(c2)C(=O)N([C@@H](C)CO)C[C@@H](C)[C@@H](CN(C)C(=O)Nc2cccc4ccccc24)OCCCC[C@H](C)O3)cc1,x,-2,x
COc1ccc(CN(C)C[C@H]2Oc3ccc(NS(=O)(=O)c4ccc(Cl)cc4)cc3CC(=O)N([C@H](C)CO)C[C@H]2C)cc1,-5,-1,71*
C[C@@H]1CN([C@@H](C)CO)C(=O)c2cc(NS(=O)(=O)c3cn(C)cn3)ccc2O[C@@H](C)CCCCO[C@@H]1CN(C)C(=O)Nc1ccc(F)cc1,x,-1,x
O=C(CCCCCCC(=O)Nc1ccccc1O)N/N=C/c1cccnc1Cl,11,x,-6
C[C@@H]1CN([C@H](C)CO)C(=O)Cc2cc(NC(=O)Nc3ccc(C(F)(F)F)cc3)ccc2O[C@H]1CN(C)C(=O)Nc1ccc(C(F)(F)F)cc1,-30,0,-15
C[C@@H]1CN([C@H](C)CO)C(=O)c2cccc(NC(=O)Nc3ccc4c(c3)OCO4)c2O[C@@H]1CN(C)S(=O)(=O)c1ccc(Cl)cc1,3,x,-7

# Bioassay records (PubChem BioAssay)
